According to ChEMBL document CHEMBL1165950, “Design and synthesis of new potent anticancer pyrazoles with high FLT3 kinase inhibitory selectivity” (Bioorg Med Chem, 2010):

Key:
Assay type in all cases: functional
SNB-19 = experiment: Growth inhibition of human SNB19 cells after 48 hrs by sulforhodamine B assay; settings: SNB-19, 48 h; for CC50: read-out: LC50 (the source's name)
Method in brief: (§1)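 NCI 60-cell screen, five-dose mode. Cells grown in RPMI 1640 with 5% FBS and 2 mM L-glutamine and plated at 5000-40,000 cells/well according to doubling time. After 24 h preincubation, a Tz plate was TCA-fixed. Five concentrations (10-fold or 1/2 log dilutions) were applied for 48 h at 37 °C. SRB staining read at 515 nm. IC50 taken from [(Ti-Tz)/(C-Tz)]×100 = 50.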

786-0 = experiment: Growth inhibition of human 786-0 cells after 48 hrs by sulforhodamine B assay; settings: 786-0, 48 h; for CC50: read-out: LC50 (the source's name)
Method in brief: (§2)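 NCI five-dose SRB assay in RPMI 1640 with 5% FBS and 2 mM L-glutamine. Cells were preincubated 24 h, then exposed 48 h at 37 °C to five concentrations (10-fold or half-log serial dilutions from DMSO stocks). TCA fixation, SRB staining, and absorbance at 515 nm followed. IC50 was taken where [(Ti−Tz)/(C−Tz)]×100 = 50, with Tz as time-zero cell density.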

OVCAR-8 = experiment: Cytotoxicity against human OVCAR8 cells assessed as cell growth at 10 uM; settings: read-out: Activity
Method in brief: (§3)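 NCI-60 screen: cells grown in RPMI 1640 with 5% FBS and 2 mM L-glutamine, plated at 5000–40,000 cells/well according to doubling time, and preincubated 24 h at 37 °C, 5% CO2. The single 10 µM dose (DMSO stock) was added, then incubated 48 h. Cells were TCA-fixed and stained with 0.4% SRB, read at 515 nm, and growth % calculated against time-zero and control plates.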

HOP-62 = experiment: Growth inhibition of human HOP62 cells after 48 hrs by sulforhodamine B assay; settings: HOP-62, 48 h; method in brief: as §1
M14 = experiment: Cytotoxicity against human M14 cells assessed as cell growth at 0.001 uM after 48 hrs by sulforhodamine B assay; settings: M14, 48 h, read-out: Activity
MCF7 = experiment: Growth inhibition of human MCF7 cells after 48 hrs by sulforhodamine B assay; settings: MCF7, 48 h; method in brief: as §1
SK-MEL-28 = experiment: Cytotoxicity against human SK-MEL-28 cells assessed as cell growth at 1 uM after 48 hrs by sulforhodamine B assay; settings: SK-MEL-28, 48 h, read-out: Activity
HCT-15 = experiment: Cytotoxicity against human HCT15 cells assessed as cell growth at 10 uM after 48 hrs by sulforhodamine B assay; settings: HCT-15, 48 h, read-out: Activity
MDA-MB-435 = experiment: Cytotoxicity against human MDA-MB-435 cells assessed as cell growth at 10 uM after 48 hrs by sulforhodamine B assay; settings: MDA-MB-435, 48 h, read-out: Activity
[1] = Growth inhibition of human […] cells after 48 hrs by sulforhodamine B assay; settings: for CC50: read-out: LC50 (the source's name); method in brief: as §1
DU-145 [2] = experiment: Cytotoxicity against human DU145 cells assessed as cell growth at 10 uM after 48 hrs by sulforhodamine B assay; settings: DU-145, 48 h, read-out: Activity
NCI-H23 [3] = experiment: Cytotoxicity against human NCI-H23 cells assessed as cell growth at 0.001 uM after 48 hrs by sulforhodamine B assay; settings: NCI-H23, 48 h, read-out: Activity
K562 = experiment: Growth inhibition of human K562 cells after 48 hrs by sulforhodamine B assay; settings: K562, 48 h; method in brief: as §1
UACC-257 = experiment: Cytotoxicity against human UACC257 cells assessed as cell growth at 100 nM after 48 hrs by sulforhodamine B assay; settings: UACC-257, 48 h, read-out: Activity
SF-268 = experiment: Cytotoxicity against human SF268 cells assessed as cell growth at 10 uM; settings: read-out: Activity; method in brief: as §3
RXF 393 = experiment: Cytotoxicity against human RXF393 cells assessed as cell growth at 100 nM after 48 hrs by sulforhodamine B assay; settings: RXF 393, 48 h, read-out: Activity
HL-60(TB) = experiment: Cytotoxicity against human HL-60(TB) cells assessed as cell growth at 10 uM; settings: read-out: Activity
Method in brief: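 NCI 60-cell panel screen at a single concentration of 10 µM. Cells are grown in RPMI 1640 with 5% FBS and 2 mM L-glutamine and read by SRB protein staining at 515 nm. Percent growth is measured relative to time-zero and untreated controls; inhibition % is 100 minus growth %.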

COLO 205 = experiment: Cytotoxicity against human COLO205 cells assessed as cell growth at 0.01 uM after 48 hrs by sulforhodamine B assay; settings: COLO 205, 48 h, read-out: Activity
Method in brief: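 NCI-60 five-dose screen. Cells were grown in RPMI 1640 with 5% FBS and 2 mM L-glutamine, plated at 5000–40,000 cells/well and preincubated for 24 h. Time-zero plates were TCA-fixed. DMSO-solubilized drug was added at five concentrations (10-fold or ½-log serial dilutions) for 48 h at 37 °C, 5% CO2. Cells were TCA-fixed, stained with 0.4% SRB and read at 515 nm. Percent growth used time-zero, control and test absorbances.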

HCT-116 = experiment: Cytotoxicity against human HCT116 cells assessed as cell growth at 0.01 uM after 48 hrs by sulforhodamine B assay; settings: HCT-116, 48 h, read-out: Activity
SW-620 = experiment: Growth inhibition of human SW620 cells after 48 hrs by sulforhodamine B assay; settings: SW-620, 48 h; for CC50: read-out: LC50 (the source's name); method in brief: as §1
Malme-3M = experiment: Cytotoxicity against human MALME-3M cells assessed as cell growth at 10 uM; settings: read-out: Activity; method in brief: as §3
NCI-H23 [4] = experiment: Cytotoxicity against human NCI-H23 cells assessed as cell growth at 100 nM after 48 hrs by sulforhodamine B assay; settings: NCI-H23, 48 h, read-out: Activity
DU-145 [5] = experiment: Growth inhibition of human DU145 cells after 48 hrs by sulforhodamine B assay; settings: DU-145, 48 h; method in brief: as §2
[6] = Cytotoxicity against human Hs 578T cells assessed as cell growth at 10 uM; settings: read-out: Activity
Method in brief: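 Single-dose NCI-60 screen at 10 µM. Cells were grown in RPMI 1640 with 5% FBS and 2 mM L-glutamine, then treated for 48 h at 37 °C. Protein was measured by SRB staining with absorbance at 515 nm. Percentage growth was recorded, and inhibition percentage was calculated as 100 minus growth percentage.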

OVCAR-5 = experiment: Cytotoxicity against human OVCAR5 cells assessed as cell growth at 0.01 uM after 48 hrs by sulforhodamine B assay; settings: OVCAR-5, 48 h, read-out: Activity
BT-549 = experiment: Growth inhibition of human BT549 cells after 48 hrs by sulforhodamine B assay; settings: BT-549, 48 h; for CC50: read-out: LC50 (the source's name); method in brief: as §2

## Cc1cc(O)cc(-c2nn(CC#N)cc2-c2ccnc(-c3ccc(Oc4ccccc4)cc3)c2)c1
SNB-19
  GI50: 1.07 µM
  TGI: 23.4 µM
  CC50: 51.1 µM
786-0
  GI50: 2140 nM
  TGI: 5.38 µM
  CC50: 18.9 µM
OVCAR-8
  growth at 10 µM: 37.2%
HOP-62
  GI50: 1170 nM
  LC50 (50% lethal concentration): 52.3 µM
  TGI: 24.7 µM
M14
  growth at 0.001 µM: 95%
MCF7
  GI50: 2230 nM
  LC50: 21.9 µM
  TGI: 5.48 µM
SK-MEL-28
  growth at 1 µM: 30%
HCT-15
  growth at 10 µM: -73%
MDA-MB-435
  growth at 10 µM: -59%
[1]
  GI50: 2250 nM
  TGI: 6.52 µM
  CC50: > 100 µM
DU-145 [2]
  growth at 10 µM: -100%
NCI-H23 [3]
  growth at 0.001 µM: 91%
K562
  GI50: 4870 nM
  LC50 (50% net cell kill): > 100 µM
  TGI: 6.02 µM
UACC-257
  growth at 0.1 µM: 84%
SF-268
  growth at 10 µM: 71.8%
RXF 393
  growth at 0.1 µM: 101%
HL-60(TB)
  growth at 10 µM: 44.3%
COLO 205
  growth at 0.01 µM: 99%
HCT-116
  growth at 0.01 µM: 94%
SW-620
  GI50: 1940 nM
  TGI: 4.33 µM
  CC50: 9.63 µM
Malme-3M
  growth at 10 µM: 115%
NCI-H23 [4]
  growth at 0.1 µM: 96%
DU-145 [5]
  GI50: 2280 nM
  LC50: 26.1 µM
  TGI: 7.18 µM
[6]
  growth at 10 µM: 75.9%
OVCAR-5
  growth at 0.01 µM: 72%
BT-549
  GI50: 2660 nM
  TGI: 11.2 µM
  CC50: 43.1 µM

## COc1cc(C)cc(-c2nn(CC#N)cc2-c2ccc(-c3cccc(C(C)=O)c3)nc2)c1
SNB-19
  GI50: 6.62 µM
  TGI: > 100 µM
  CC50: > 100 µM
786-0
  GI50: 3520 nM
  TGI: 93 µM
  CC50: > 100 µM
OVCAR-8
  growth at 10 µM: 31.4%
HOP-62
  GI50: 3070 nM
  LC50 (50% lethal concentration): > 100 µM
  TGI: 36.9 µM
M14
  growth at 0.001 µM: 94%
MCF7
  GI50: 2050 nM
  LC50: > 100 µM
  TGI: 15.9 µM
SK-MEL-28
  growth at 1 µM: 31%
HCT-15
  growth at 10 µM: 3%
MDA-MB-435
  growth at 10 µM: -22%
[1]
  GI50: 3300 nM
  TGI: 18.6 µM
  CC50: > 100 µM
DU-145 [2]
  growth at 10 µM: -48%
NCI-H23 [3]
  growth at 0.001 µM: 94%
K562
  GI50: 365 nM
  LC50 (50% net cell kill): > 100 µM
  TGI: > 100 µM
UACC-257
  growth at 0.1 µM: 70%
SF-268
  growth at 10 µM: 49.3%
RXF 393
  growth at 0.1 µM: 73%
HL-60(TB)
  growth at 10 µM: 8.33%
COLO 205
  growth at 0.01 µM: 100%
HCT-116
  growth at 0.01 µM: 93%
SW-620
  GI50: 1300 nM
  TGI: 19.3 µM
  CC50: > 100 µM
Malme-3M
  growth at 10 µM: 60.5%
NCI-H23 [4]
  growth at 0.1 µM: 88%
DU-145 [5]
  GI50: 1980 nM
  LC50: > 100 µM
  TGI: 4.95 µM
[6]
  growth at 10 µM: 32%
OVCAR-5
  growth at 0.01 µM: 68%
BT-549
  GI50: 2730 nM
  TGI: 15.1 µM
  CC50: > 100 µM
